Results from different studies.
Protocols differ between the studies behind these lines.
Technique: competition with immobilised ligand
RPS6KA2 N-terminal kinase domain: Ribosomal protein S6 kinase alpha-2, N-terminal kinase domain (RPS6KA2, Homo sapiens, UniProt Q15349)
RPS6KA2 C-terminal kinase domain: Ribosomal protein S6 kinase alpha-2, C-terminal kinase domain (RPS6KA2, Homo sapiens, UniProt Q15349)

CN(C)c1nccc(-c2cnc3ncccn23)n1 — remaining binding (RPS6KA2 N-terminal kinase domain; binding; 1 µM): 83%
COc1cc(C(=O)N2CCC(N3CCN(C)CC3)CC2)ccc1Nc1ncc2c(n1)N(C)c1ccccc1C(=O)N2C — remaining binding (RPS6KA2 C-terminal kinase domain; binding; 10 µM): 7.5%
CNC(=O)[C@@H]1CC[C@@H](n2c(-c3ccc4cnccc4c3)nc3ccc(C(=O)NCc4cccc(C(N)=O)c4)cc32)C1 — remaining binding (RPS6KA2 C-terminal kinase domain; binding; 1 µM): 91%
CN1CCN(c2cnc3c(C4CCN(C(=O)c5ccc(OC(F)(F)F)cc5N)CC4)ncnc3c2)CC1 — remaining binding (RPS6KA2 C-terminal kinase domain; cell-free assay; 1 µM): 100%
CN(c1nccc(-c2cnn3ncccc23)n1)C1CC1 — remaining binding (RPS6KA2 C-terminal kinase domain; binding; 1 µM): 100%
O=C(c1ccc(Nc2ncc(Cl)c(-c3ccc(Cl)s3)n2)cc1)N1CCC(N2CCCC2)CC1 — remaining binding (RPS6KA2 N-terminal kinase domain; binding; 1 µM): 100%
Nc1ncc2c(n1)-c1c([nH]c3ccc(C#CC4CC4)cc13)CCCC2 — remaining binding (RPS6KA2 N-terminal kinase domain; binding; 1 µM): 91%
COc1ccc2cc(OCC3(C(=O)O)CN(C(=O)c4ccc(F)cc4)C3)ccc2c1 — remaining binding (RPS6KA2 C-terminal kinase domain; cell-free assay; 1 µM): 100%
COc1ncc2cc3ccccc3nc2c1C#N — remaining binding (RPS6KA2 C-terminal kinase domain; cell-free assay; 5 µM): 94%
O=C(c1ccc(Nc2nccc(-c3cc4ccccc4s3)n2)cc1)N1CCC(N2CCCC2)CC1 — remaining binding (RPS6KA2 C-terminal kinase domain; binding; 1 µM): 74%
O=C(NCC1CCOCC1)c1n[nH]cc1NC(=O)c1c(F)cccc1F — remaining binding (RPS6KA2 C-terminal kinase domain; binding; 1 µM): 100%
CN(C)c1nccc(-c2cnn3ncccc23)n1 — remaining binding (RPS6KA2 N-terminal kinase domain; binding; 1 µM): 100%
Cc1cnc(Nc2ccc(C(=O)N3CCC(N4CCCC4)CC3)cc2)nc1-c1cc2ccccc2s1 — remaining binding (RPS6KA2 C-terminal kinase domain; binding; 1 µM): 95%
C=CC(=O)N1CCC(C(=O)NCC(=O)N2CCN(c3nc(-c4cnc(N)nc4C(F)F)nc(N4CCOCC4)n3)CC2)CC1 — remaining binding (RPS6KA2 N-terminal kinase domain; binding; 1 µM): 82%
F[C@@H]1CCN(c2nccc(-c3cnn4ncccc34)n2)C1 — remaining binding (RPS6KA2 C-terminal kinase domain; binding; 1 µM): 91%
c1cncc(-c2cccc(Nc3nccc(NC4CCCCC4)n3)c2)c1 — remaining binding (RPS6KA2 N-terminal kinase domain; binding; 10 µM): 44%
CCOCCn1cc(C(=O)Nc2ccc(-n3nc(-c4cccnc4)cc3C(F)(F)F)cn2)ccc1=O — remaining binding (RPS6KA2 N-terminal kinase domain; cell-free assay; 1 µM): 84%
O=C(NCCCN1CCOCC1)c1ccc(Nc2ncc(Cl)c(-c3ccc(Cl)s3)n2)cc1 — remaining binding (RPS6KA2 N-terminal kinase domain; binding; 1 µM): 100%
O=C(Nc1cccnn1)N1CCC(=Cc2cccc(Oc3ccc(C(F)(F)F)cn3)c2)CC1 — remaining binding (RPS6KA2 C-terminal kinase domain; cell-free assay; 1 µM): 100%
C[C@@H](c1ccc(-n2cnc3c(N)ncnc32)cc1)N1CCc2nn(C)c(Cc3ccccc3)c2C1=O — remaining binding (RPS6KA2 C-terminal kinase domain; binding; 0.1 µM): 78%
FC(F)(F)Oc1cccc(-c2cnc3ccc(-c4ccncc4)nn23)c1 — remaining binding (RPS6KA2 N-terminal kinase domain; binding; 5 µM): 79%
O=C(Nc1c[nH]nc1C(=O)NC1CCNCC1)c1cc(F)cc(F)c1 — remaining binding (RPS6KA2 N-terminal kinase domain; binding; 1 µM): 100%
Cc1c(NC(=O)c2cc(C(N)=O)nc3cc(F)ccc23)c(C(F)(F)F)nn1Cc1ccc(C#N)cc1 — remaining binding (RPS6KA2 C-terminal kinase domain; cell-free assay; 1 µM): 86%
N[C@@H]1CCN(c2nccc(-c3cnn4ncccc34)n2)C1 — remaining binding (RPS6KA2 N-terminal kinase domain; binding; 1 µM): 100%
COc1cnc(Nc2cccc(S(N)(=O)=O)c2)nc1N1CCN(c2ccccc2)C(=O)C1 — remaining binding (RPS6KA2 C-terminal kinase domain; binding; 1 µM): 100%
COc1ccnn2ncc(-c3ccnc(N(C)C)n3)c12 — remaining binding (RPS6KA2 C-terminal kinase domain; binding; 1 µM): 100%
O=C(c1ccc(Nc2ncc(Cl)c(-c3cc4ccccc4s3)n2)cc1)N1CCC(N2CCCC2)CC1 — remaining binding (RPS6KA2 C-terminal kinase domain; binding; 1 µM): 100%
COc1cnc(Nc2cccc(S(N)(=O)=O)c2)nc1N1CCN(c2ccccc2)CC1 — remaining binding (RPS6KA2 N-terminal kinase domain; binding; 1 µM): 93%
CS(=O)(=O)N1CCCC(NC(=O)[C@H](CCC2CCCCC2)NC(=O)c2ccc(CNC(=O)c3cnc4ccccn34)cc2)C1 (stereo partly shown) — remaining binding (RPS6KA2 C-terminal kinase domain; cell-free assay; 0.1 µM): 94%
O=C(NCCCN1CCOCC1)c1ccc(Nc2nccc(-c3cc4ccccc4s3)n2)cc1 — remaining binding (RPS6KA2 N-terminal kinase domain; binding; 1 µM): 100%
COCCOc1nc(-c2ccc(Cl)nc2)nc2c1CN(C(=O)c1ncn3ccccc13)CC2 — remaining binding (RPS6KA2 C-terminal kinase domain; cell-free assay; 0.1 µM): 100%
CCN1CCN(Cc2ccc(C(=O)Nc3ccc(C)c(Oc4ccc5c(c4)CC(=O)N5)c3)cc2C(F)(F)F)CC1 — remaining binding (RPS6KA2 N-terminal kinase domain; binding; 1 µM): 100%
O=S(=O)(NC1CCC(c2cc(F)ccc2F)(S(=O)(=O)c2ccc(Cl)cc2)CC1)C(F)(F)F (stereo not shown) — remaining binding (RPS6KA2 C-terminal kinase domain; cell-free assay; 1 µM): 95%
CN(CCCC(F)(F)F)c1nccc(-c2cnn3ncccc23)n1 — remaining binding (RPS6KA2 N-terminal kinase domain; binding; 1 µM): 86%
